According to ChEMBL document CHEMBL1152539, “Synthesis and evaluation of bioactive naphthoquinones from the Brazilian medicinal plant, Tabebuia avellanedae” (Bioorg Med Chem, 2009):
≈ marks a conversion by molar mass, not a printed value.

Assays:
PC-3 = test: Antiproliferative activity against human PC3 cells after 72 hrs by trypan blue exclusion assay; assay type: functional, cell-based; conditions: PC-3, 72 h
How it was run: (§1)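 Cells were kept in DMEM with 10% fetal serum and exposed to four concentrations of compound for 72 h at 37 °C in humidified 5% CO₂. They were then stained with 0.25% trypan blue for 20 min, and viable cells were counted by light microscopy. IC₅₀ was derived from separate experiments run in triplicate.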

Raji [1] = test: Inhibition of 12-O-tetradecanoylphorbol-13-acetate-induced EBV-early antigen activation in human Raji cells assessed as EA induction at 1000 molar ratio after 48 hrs by immunofluorescence technique relative to 12-O-tetradecanoylphorbol-13-acetate; assay type: cell-based; conditions: human gammaherpesvirus 4
How it was run: (§2)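 Raji cells were incubated for 48 h at 37 °C in medium with n-butyric acid (4 mM), TPA (32 pmol) and graded amounts of test compound. Smears were stained for EBV-EA by indirect immunofluorescence, and positive cells were counted among at least 500 cells. Assays were run in triplicate. Activity was expressed relative to the n-butyric acid plus TPA control, set as 100%.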

Raji [2] = test: Inhibition of 12-O-tetradecanoylphorbol-13-acetate-induced EBV-early antigen activation in human Raji cells assessed as EA induction at 100 molar ratio after 48 hrs by immunofluorescence technique relative to 12-O-tetradecanoylphorbol-13-acetate; assay type: cell-based; set-up: scale not given: the % may be the effect or the level left; conditions: human gammaherpesvirus 4; how it was run: as §2
[3] = Cytotoxicity against human Raji cells assessed as cell viability at 1000 molar ratio after 48 hrs by trypan blue staining; assay type: cell-based; conditions: read-out: Activity
How it was run: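 Raji cells were exposed for 48 h at 37 °C to n-butyric acid (4 mM), TPA (32 pmol) and test compound, as in the EBV-EA induction setup. Viability of the treated cells was then measured by trypan blue staining.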

[4] = Antiproliferative activity against human Hs888Lu cells after 72 hrs by trypan blue exclusion assay; assay type: cell-based; how it was run: as §1
Raji [5] = test: Inhibition of 12-O-tetradecanoylphorbol-13-acetate-induced EBV-early antigen activation in human Raji cells assessed as EA induction at 10 molar ratio after 48 hrs by immunofluorescence technique relative to 12-O-tetradecanoylphorbol-13-acetate; assay type: cell-based; set-up: scale not given: the % may be the effect or the level left; conditions: human gammaherpesvirus 4; how it was run: as §2
[6] = Antiproliferative activity against human SVCT-M12 cells after 72 hrs by trypan blue exclusion assay; assay type: cell-based; conditions: SVCT-M12, 72 h; how it was run: as §1
MCF7 = test: Antiproliferative activity against human MCF7 cells after 72 hrs by trypan blue exclusion assay; assay type: functional, cell-based; conditions: MCF7, 72 h; how it was run: as §1
Raji [7] = test: Inhibition of 12-O-tetradecanoylphorbol-13-acetate-induced EBV-early antigen activation in human Raji cells assessed as EA induction at 500 molar ratio after 48 hrs by immunofluorescence technique relative to 12-O-tetradecanoylphorbol-13-acetate; assay type: cell-based; set-up: scale not given: the % may be the effect or the level left; conditions: human gammaherpesvirus 4; how it was run: as §2
[8] = Inhibition of 12-O-tetradecanoylphorbol-13-acetate-induced EBV-early antigen activation in human Raji cells after 48 hrs by immunofluorescence technique; assay type: cell-based, human gammaherpesvirus 4; how it was run: as §2
A549 = test: Antiproliferative activity against human A549 cells after 72 hrs by trypan blue exclusion assay; assay type: functional, cell-based; conditions: A549, 72 h; how it was run: as §1
[9] = Cytotoxicity against human Raji cells assessed as cell viability at 500 molar ratio after 48 hrs by trypan blue staining; assay type: cell-based; conditions: read-out: Activity
How it was run: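 Raji cells incubated 48 h at 37 °C in medium containing n-butyric acid (4 mM), TPA (32 pmol) and various amounts of test compound, as part of the EBV-EA activation inhibition assay. Viability of the treated cells was then assayed by trypan blue staining.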

Pseudomonas aeruginosa = test: Antimicrobial activity against Pseudomonas aeruginosa NBRC13275 after 24 hrs by broth dilution method; assay type: functional; conditions: NBRC13275, 24 h
How it was run: (§3)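 Modified NCCLS broth dilution. A 50 µL aliquot of bacterial cells (10⁶/mL in 0.85% NaCl) was added to 1 mL Mueller-Hinton broth containing compound over a 0.1–100 range.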

Bacillus subtilis = test: Antimicrobial activity against Bacillus subtilis NBRC3134 after 24 hrs by broth dilution method; assay type: functional; conditions: NBRC3134, 24 h; how it was run: as §3
[10] = Anticancer activity against DMBA/TPA-induced skin cancer in mouse assessed as incidence of papilloma at 85 nmol administered before TPA challenge measured after 20 weeks; assay type: functional
How it was run: (§4)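 Mouse two-stage skin model: DMBA 390 nmol in 0.1 mL acetone applied topically by pipet. One week later, the same skin site was painted with test compound (85 nmol in acetone) or acetone alone, 60 min before TPA (1.7 nmol). Tumor response was scored as the average number of papillomas per mouse and the percentage of mice bearing papillomas.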

Candida albicans [11] = test: Antimicrobial activity against Candida albicans NBRC1060 after 3-5 days by broth dilution method; conditions: NBRC1060, 3-5 days
[12] = Anticancer activity against DMBA/TPA-induced skin cancer in mouse assessed as incidence of papilloma at 85 nmol administered before TPA challenge measured after 15 weeks; assay type: functional; how it was run: as §4
Bacillus mycoides = test: Antimicrobial activity against Bacillus mycoides ATCC 11778 after 24 hrs by broth dilution method; assay type: functional; conditions: ATCC 11778, 24 h; how it was run: as §3
Aspergillus fumigatus [13] = test: Antimicrobial activity against Aspergillus fumigatus NBRC4400 after 3-5 days by broth dilution method; conditions: NBRC4400, 3-5 days
Paecilomyces variotii [14] = test: Antimicrobial activity against Paecilomyces variotii NBRC4855 after 3-5 days by broth dilution method; conditions: NBRC4855, 3-5 days
Hepatocyte = test: Antiproliferative activity against human hepatocytes after 72 hrs by trypan blue exclusion assay; assay type: cell-based; how it was run: as §1
[15] = Anticancer activity against DMBA/TPA-induced skin cancer in mouse assessed as incidence of papilloma at 85 nmol administered before TPA challenge measured after 10 weeks; assay type: functional; how it was run: as §4
Salmonella enteritidis = test: Antimicrobial activity against Salmonella enteritidis OPS10 after 24 hrs by broth dilution method; assay type: functional, Salmonella enterica subsp. enterica serovar Enteritidis; conditions: Salmonella enterica, OPS10, 24 h; how it was run: as §3
[16] = Antiproliferative activity against human skin fibroblast after 72 hrs by trypan blue exclusion assay; assay type: cell-based; how it was run: as §1
Saccharomyces cerevisiae = test: Antimicrobial activity against Saccharomyces cerevisiae NBRC10114 after 3-5 days by broth dilution method; conditions: NBRC10114, 3-5 days
Escherichia coli = test: Antimicrobial activity against Escherichia coli ATCC 11775 after 24 hrs by broth dilution method; assay type: functional; conditions: ATCC 11775, 24 h; how it was run: as §3
[17] = Anticancer activity against DMBA/TPA-induced skin cancer in mouse assessed as number of papillomas per mouse at 85 nmol administered before TPA challenge measured after 20 weeks; assay type: functional; how it was run: as §4
Staphylococcus aureus = test: Antimicrobial activity against Staphylococcus aureus NBRC13276 after 24 hrs by broth dilution method; assay type: functional; conditions: NBRC13276, 24 h; how it was run: as §3
Penicillium expansum [18] = test: Antimicrobial activity against Penicillium expansum NBRC8800 after 3-5 days by broth dilution method; conditions: NBRC8800, 3-5 days
Naganishia albida [19] = test: Antimicrobial activity against Cryptococcus albidus NBRC0378 after 24 hrs by broth dilution method; assay type: functional; conditions: NBRC0378, 24 h
Aspergillus fumigatus [20] = test: Antimicrobial activity against Aspergillus fumigatus NBRC4400 after 24 hrs by broth dilution method; assay type: functional; conditions: NBRC4400, 24 h
Paecilomyces variotii [21] = test: Antimicrobial activity against Paecilomyces variotii NBRC4855 after 24 hrs by broth dilution method; assay type: functional; conditions: NBRC4855, 24 h
Naganishia albida [22] = test: Antimicrobial activity against Cryptococcus albidus NBRC0378 after 3-5 days by broth dilution method; conditions: NBRC0378, 3-5 days
Candida albicans [23] = test: Antimicrobial activity against Candida albicans NBRC1060 after 24 hrs by broth dilution method; assay type: functional; conditions: NBRC1060, 24 h
Penicillium expansum [24] = test: Antimicrobial activity against Penicillium expansum NBRC8800 after 24 hrs by broth dilution method; assay type: functional; conditions: NBRC8800, 24 h

SMILES | IC50 (PC-3) [µM] | EA induction relative to TPA control (Raji [1]) [%] | Activity (Raji [2]) [%] | viability at 48 h, 1000 molar ratio [3] [%] | EC50 [4] [µM] | Activity (Raji [5]) [%] | EC50 [6] [µM] | IC50 (MCF7) [µM] | Activity (Raji [7]) [%] | IC50 [8] [mol ratio/32 pmol TPA] | IC50 (A549) [µM] | MIC (Pseudomonas aeruginosa) [µg/mL] | MIC (Bacillus subtilis) [µg/mL] | MIC (Candida albicans [11]) [µg/mL] | MIC (Bacillus mycoides) [µg/mL] | MIC (Aspergillus fumigatus [13]) [µg/mL] | MIC (Paecilomyces variotii [14]) [µg/mL] | MIC (Salmonella enteritidis) [µg/mL] | MIC (Saccharomyces cerevisiae) [µg/mL] | MIC (Escherichia coli) [µg/mL] | other results
CC(=O)c1cc2c(o1)C(=O)c1c(O)cccc1C2=O | 3 | 0 | 27.5 | 70 | 14.6 | 60.3 | 11.7 | 2.61 | 8.3 | 40.1 | 4.31 |  |  |  |  |  |  |  |  |  | 
CC(C)=CCC1=C(O)C(=O)c2ccccc2C1=O [LAPACHOL] | 1.97 | 8.9 | 65.2 | 50 |  | 86.6 |  | 10.2 | 32.8 | 311 | 4.78 |  |  |  |  |  |  |  |  |  | viability at 48 h, 500 molar ratio [9]: 60%
C[C@@H](O)c1cc2c(o1)C(=O)c1cccc(O)c1C2=O |  | 0 | 24.7 | 70 |  | 59.4 |  |  | 9.7 | 38.9 |  | > 100 | 0.78 (≈ 3.02 µM) | 25 (≈ 96.8 µM) | 0.78 (≈ 3.02 µM) | 12.5 (≈ 48.4 µM) | 25 (≈ 96.8 µM) | > 100 | 3.13 (≈ 12.1 µM) | > 100 | Activity [10]: 67%; Activity [12]: 47%; EC50 (Hepatocyte): 29.8 µM; Activity [15]: 7%; EC50 [16]: 39.7 µM; Activity [17]: 3.9; MIC (Staphylococcus aureus): 3.13 µg/mL (≈ 12.1 µM); MIC (Penicillium expansum [18]): 25 µg/mL (≈ 96.8 µM); MIC (Naganishia albida [19]): 1.56 µg/mL (≈ 6.04 µM)
C[C@@H]1[C@H](O)[C@@H](C)/C=C/C=C/C=C/C=C/C=C/C=C/C=C/[C@H](O[C@@H]2O[C@H](C)[C@@H](O)[C@H](N)[C@@H]2O)C[C@@H]2O[C@](O)(C[C@@H](O)C[C@@H](O)[C@H](O)CC[C@@H](O)C[C@@H](O)CC(=O)O[C@H]1C)C[C@H](O)[C@H]2C(=O)O [AMPHOTERICIN B] |  |  |  |  |  |  |  |  |  |  |  |  |  | 1.56 (≈ 1.69 µM) |  |  |  |  | 0.78 (≈ 0.844 µM) |  | MIC (Aspergillus fumigatus [20]): 1.56 µg/mL (≈ 1.69 µM); MIC (Paecilomyces variotii [21]): 0.78 µg/mL (≈ 0.844 µM); MIC (Penicillium expansum [18]): 1.56 µg/mL (≈ 1.69 µM); MIC (Naganishia albida [22]): 1.56 µg/mL (≈ 1.69 µM)
CC1(C)CCC2=C(O1)c1ccccc1C(=O)C2=O [LAPACHONE] | 1.13 | 4.7 | 50.4 | 50 |  | 73.1 |  | 9.96 | 21.7 | 210 | 4.21 |  |  |  |  |  |  |  |  |  | 
CC(=O)c1cc2c(o1)C(=O)c1cccc(O)c1C2=O | 0.84 | 0 | 23.7 | 60 | 7.7 | 56 | 7.7 | 0.78 | 7.1 | 37.2 | 2 | > 100 | 1.56 (≈ 6.09 µM) |  | 0.78 (≈ 3.04 µM) | 100 (≈ 390 µM) | 100 (≈ 390 µM) | > 100 | 1.56 (≈ 6.09 µM) | > 100 | MIC (Candida albicans [23]): > 100 µg/mL; MIC (Penicillium expansum [24]): 50 µg/mL (≈ 195 µM); MIC (Staphylococcus aureus): 1.56 µg/mL (≈ 6.09 µM); MIC (Naganishia albida [22]): 1.56 µg/mL (≈ 6.09 µM)
